Measured values as given in ChEMBL document CHEMBL2016460, “Synthesis, biological evaluation, and molecular docking studies of 2,6-dinitro-4-(trifluoromethyl)phenoxysalicylaldoxime derivatives as novel antitubulin agents” (Bioorg Med Chem, 2012).

How the values were obtained:
[1] = Inhibition of bovine tubulin polymerization after 20 mins by spectrophotometry; design: species or system Bos taurus
Method in brief: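 Tubulin was preincubated in glutamate buffer at 30 °C and then cooled to 0 °C. GTP was added, samples were moved to 0 °C cuvettes and warmed to 30 °C, and assembly was followed turbidimetrically in a recording spectrophotometer. IC50 was taken as the concentration inhibiting the extent of assembly by 50% after 20 min.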

[2] = tested on: A549; experiment: Antiproliferative activity against human A549 cells after 48 hrs by MTT assay; format: functional, cell-based; details: A549, 48 h
Method in brief: (§1)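 Cells were seeded into 96-well plates in complete medium and preincubated 24 h at 37 °C, 5% CO2. Compounds at preset concentrations were added to six wells, with colchicine and CA-4 run alongside as references, and exposed for 48 h. MTT (2.5 mg mL^-1 in PBS) was added for 4 h, followed by SDS/isobutyl alcohol/HCl extraction overnight at 37 °C. OD was read at 570 nm, with three replicate wells per concentration.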

[3] = tested on: HepG2; experiment: Antiproliferative activity against human HepG2 cells after 48 hrs by MTT assay; format: functional, cell-based; details: HepG2, 48 h; method in brief: as §1
[4] = tested on: MCF7; experiment: Antiproliferative activity against human MCF7 cells after 48 hrs by MTT assay; format: functional, cell-based; details: MCF7, 48 h; method in brief: as §1
[5] = tested on: MCF7; experiment: Induction of apoptosis in human MCF7 cells assessed as late apoptotic cells at 0.25 uM incubated for 24 hrs by Annexin-V-FITC/PI staining based flow cytometry (reference value: 3.17 %); format: functional
[6] = tested on: MCF7; experiment: Induction of apoptosis in human MCF7 cells assessed as early apoptotic cells at 0.05 uM incubated for 24 hrs by Annexin-V-FITC/PI staining based flow cytometry (reference value: 7.4 %); format: functional
[7] = tested on: MCF7; experiment: Induction of apoptosis in human MCF7 cells assessed as late apoptotic cells incubated for 24 hrs by Annexin-V-FITC/PI staining based flow cytometry; format: functional, cell-based
[8] = tested on: MCF7; experiment: Induction of apoptosis in human MCF7 cells assessed as early apoptotic cells at 0.25 uM incubated for 24 hrs by Annexin-V-FITC/PI staining based flow cytometry (reference value: 7.4 %); format: functional
[9] = tested on: MCF7; experiment: Induction of apoptosis in human MCF7 cells assessed as late apoptotic cells at 0.05 uM incubated for 24 hrs by Annexin-V-FITC/PI staining based flow cytometry (reference value: 3.17 %); format: functional
[10] = tested on: MCF7; experiment: Induction of apoptosis in human MCF7 cells assessed as early apoptotic cells at 0.01 uM incubated for 24 hrs by Annexin-V-FITC/PI staining based flow cytometry (reference value: 7.4 %); format: functional
[11] = tested on: MCF7; experiment: Induction of apoptosis in human MCF7 cells assessed as late apoptotic cells at 0.01 uM incubated for 24 hrs by Annexin-V-FITC/PI staining based flow cytometry (reference value: 3.17 %); format: functional

Q: Which IC50 [1] does the source give for `O=[N+]([O-])c1cc(C(F)(F)F)cc([N+](=O)[O-])c1Oc1ccc(Br)cc1/C=N\OCc1ccc(Cl)cc1Cl` here?
A: 7060 nM

Q: What about the IC50 [2] of the same molecule?
A: 2060 nM

Q: What about the IC50 [3] of the same molecule?
A: 1070 nM

Q: And the IC50 [4]?
A: 1340 nM

Q: Which IC50 [1] does the source give for `O=[N+]([O-])c1cc(C(F)(F)F)cc([N+](=O)[O-])c1Oc1c(Cl)cc(Cl)cc1/C=N/OCc1ccccc1Cl` here?
A: 16100 nM

Q: And the IC50 [2]?
A: 2160 nM

Q: What about the IC50 [3] of the same molecule?
A: 1120 nM

Q: And the IC50 [4]?
A: 1960 nM

Q: With `O=[N+]([O-])c1cc(C(F)(F)F)cc([N+](=O)[O-])c1Oc1ccc(Br)cc1/C=N/OCc1ccccc1Cl` as the molecule, how does the IC50 [1] read?
A: 13200 nM

Q: And the IC50 [2]?
A: 3430 nM

Q: And the IC50 [3]?
A: 1240 nM

Q: And the IC50 [4]?
A: 2840 nM

Q: Which results are given for `O=[N+]([O-])c1cc(C(F)(F)F)cc([N+](=O)[O-])c1Oc1c(Br)cc(Br)cc1/C=N\OCc1ccccc1F`?
A: IC50 [1]: 4530 nM; IC50 [2]: 1560 nM; IC50 [3]: 1100 nM; IC50 [4]: 880 nM

Q: For `O=[N+]([O-])c1cc(C(F)(F)F)cc([N+](=O)[O-])c1Oc1ccc(Br)cc1/C=N\OCc1ccccc1`, which IC50 [1] is on record?
A: 15400 nM

Q: What about the IC50 [2] of the same molecule?
A: 2240 nM

Q: And the IC50 [3]?
A: 1180 nM

Q: And the IC50 [4]?
A: 1150 nM

Q: Which IC50 [1] does the source give for `O=[N+]([O-])c1cc(C(F)(F)F)cc([N+](=O)[O-])c1Oc1ccccc1/C=N/OCc1ccccc1Cl` here?
A: 6920 nM

Q: What about the IC50 [2] of the same molecule?
A: 1430 nM

Q: And the IC50 [3]?
A: 1170 nM

Q: What about the IC50 [4] of the same molecule?
A: 1100 nM

Q: For `O=[N+]([O-])c1cc(C(F)(F)F)cc([N+](=O)[O-])c1Oc1ccccc1/C=N\OCc1ccccc1`, which IC50 [1] is on record?
A: 14000 nM

Q: And the IC50 [2]?
A: 1470 nM

Q: And the IC50 [3]?
A: 1330 nM

Q: And the IC50 [4]?
A: 1330 nM

Q: With `COc1ccc(/C=C\c2cc(OC)c(OC)c(OC)c2)cc1O` [COMBRETASTATIN A4] as the molecule, how does the IC50 [1] read?
A: 700 nM

Q: What about the IC50 [2] of the same molecule?
A: 90 nM

Q: And the IC50 [3]?
A: 190 nM

Q: What about the IC50 [4] of the same molecule?
A: 410 nM

Q: With `O=[N+]([O-])c1cc(C(F)(F)F)cc([N+](=O)[O-])c1Oc1ccc(Cl)cc1/C=N\OCc1ccccc1Cl` as the molecule, how does the IC50 [1] read?
A: 9050 nM

Q: And the IC50 [2]?
A: 5030 nM

Q: What about the IC50 [3] of the same molecule?
A: 1510 nM

Q: What about the IC50 [4] of the same molecule?
A: 3950 nM

Q: Which IC50 [1] does the source give for `O=[N+]([O-])c1cc(C(F)(F)F)cc([N+](=O)[O-])c1Oc1c(Cl)cc(Cl)cc1/C=N\OCc1ccccc1F` here?
A: 3650 nM

Q: And the IC50 [2]?
A: 1230 nM

Q: And the IC50 [3]?
A: 820 nM

Q: What about the IC50 [4] of the same molecule?
A: 800 nM

Q: What does the source list for `O=[N+]([O-])c1cc(C(F)(F)F)cc([N+](=O)[O-])c1Oc1c(Cl)cc(Cl)cc1/C=N/OCc1ccc(Cl)cc1Cl`?
A: IC50 [1]: 6180 nM; IC50 [2]: 1420 nM; IC50 [3]: 940 nM; IC50 [4]: 1030 nM

Q: For `O=[N+]([O-])c1cc(C(F)(F)F)cc([N+](=O)[O-])c1Oc1ccc(Cl)cc1/C=N\OCc1ccccc1F`, which IC50 [1] is on record?
A: 7070 nM

Q: And the IC50 [2]?
A: 2570 nM

Q: And the IC50 [3]?
A: 1020 nM

Q: What about the IC50 [4] of the same molecule?
A: 1110 nM

Q: For `COc1cc2c(c(OC)c1OC)-c1ccc(OC)c(=O)cc1[C@@H](NC(C)=O)CC2` [COLCHICINE], which IC50 [1] is on record?
A: 1720 nM

Q: And the IC50 [2]?
A: 750 nM

Q: And the IC50 [3]?
A: 230 nM

Q: What about the IC50 [4] of the same molecule?
A: 530 nM

Q: Which results are given for `O=[N+]([O-])c1cc(C(F)(F)F)cc([N+](=O)[O-])c1Oc1ccc(Cl)cc1/C=N\OCc1ccc(Cl)cc1Cl`?
A: IC50 [1]: 7540 nM; IC50 [2]: 3440 nM; IC50 [3]: 1280 nM; IC50 [4]: 1140 nM

Q: For `O=[N+]([O-])c1cc(C(F)(F)F)cc([N+](=O)[O-])c1Oc1c(Br)cc(Br)cc1/C=N\OCc1ccccc1Cl`, which IC50 [1] is on record?
A: 18100 nM

Q: What about the IC50 [2] of the same molecule?
A: 4120 nM

Q: And the IC50 [3]?
A: 2450 nM

Q: And the IC50 [4]?
A: 2320 nM

Q: Which results are given for `O=[N+]([O-])c1cc(C(F)(F)F)cc([N+](=O)[O-])c1Oc1ccc(Cl)cc1/C=N\OCc1ccccc1`?
A: IC50 [1]: 30900 nM; IC50 [2]: 3410 nM; IC50 [3]: 1790 nM; IC50 [4]: 1220 nM

Q: With `O=[N+]([O-])c1cc(C(F)(F)F)cc([N+](=O)[O-])c1Oc1ccc(Br)cc1/C=N\OCc1ccccc1F` as the molecule, how does the IC50 [1] read?
A: 6900 nM

Q: And the IC50 [2]?
A: 1280 nM

Q: And the IC50 [3]?
A: 890 nM

Q: What about the IC50 [4] of the same molecule?
A: 1120 nM

Q: Which IC50 [1] does the source give for `O=[N+]([O-])c1cc(C(F)(F)F)cc([N+](=O)[O-])c1Oc1ccccc1/C=N/OCc1ccc(Cl)cc1Cl` here?
A: 4080 nM

Q: What about the IC50 [2] of the same molecule?
A: 1610 nM

Q: And the IC50 [3]?
A: 1020 nM

Q: And the IC50 [4]?
A: 940 nM

Q: Which results are given for `O=[N+]([O-])c1cc(C(F)(F)F)cc([N+](=O)[O-])c1Oc1c(Br)cc(Br)cc1/C=N/OCc1ccc(Cl)cc1Cl`?
A: IC50 [1]: 15700 nM; IC50 [2]: 6190 nM; IC50 [3]: 1050 nM; IC50 [4]: 2090 nM

Q: What does the source list for `O=[N+]([O-])c1cc(C(F)(F)F)cc([N+](=O)[O-])c1Oc1c(Cl)cc(Cl)cc1/C=N\OCc1ccccc1`?
A: IC50 [1]: 9020 nM; IC50 [2]: 1450 nM; IC50 [3]: 1120 nM; IC50 [4]: 1210 nM

Q: What does the source list for `O=[N+]([O-])c1cc(C(F)(F)F)cc([N+](=O)[O-])c1Oc1c(Br)cc(Br)cc1/C=N\OCc1ccccc1`?
A: IC50 [1]: 18000 nM; IC50 [2]: 2150 nM; IC50 [3]: 1480 nM; IC50 [4]: 1830 nM

Q: For `O=[N+]([O-])c1cc(C(F)(F)F)cc([N+](=O)[O-])c1Oc1ccccc1/C=N\OCc1ccccc1F`, which Activity [5] is on record?
A: 9.65%

Q: And the IC50 [1]?
A: 3060 nM

Q: What about the Activity [6] of the same molecule?
A: 27.64%

Q: What about the Activity [7] of the same molecule?
A: Dose-dependent effect

Q: And the IC50 [2]?
A: 860 nM

Q: What about the Activity [8] of the same molecule?
A: 34.51%

Q: And the IC50 [3]?
A: 680 nM

Q: What about the Activity [9] of the same molecule?
A: 7.72%

Q: What about the Activity [10] of the same molecule?
A: 17.32%

Q: What about the Activity [11] of the same molecule?
A: 4.46%

Q: And the IC50 [4]?
A: 700 nM
